From ChEMBL document CHEMBL3112482, “Nonclassical antifolates, part 5. Benzodiazepine analogs as a new class of DHFR inhibitors: synthesis, antitumor testing and molecular modeling study” (Eur J Med Chem, 2014)

How the values were obtained:
[1] = tested on: MDA-MB-435; assay: Growth inhibition of human MDA-MB-435 cells at 10 uM after 48 hrs; type: functional; details: MDA-MB-435, 48 h, read-out: GI
Outline: (§1)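 Single-dose primary screen in the NCI 60 human tumour cell line panel, run at the NCI facility. The panel covers nine subpanels: leukaemia, non-small cell lung, colon, CNS, melanoma, ovarian, renal, prostate and breast. Read-out was percent growth of treated cells, shown as a mean graph and reported as percent growth inhibition.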

[2] = tested on: SNB-75; assay: Growth inhibition of human SNB75 cells at 10 uM after 48 hrs; type: functional; details: SNB-75, 48 h, read-out: GI
Outline: (§2)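 NCI 60-cell-line disease-oriented human tumor panel, single-dose primary screen at 10 µM. Data given as mean-graph percent growth of treated cells, reported as percent growth inhibition (GI %).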

[3] = tested on: SNB-19; assay: Growth inhibition of human SNB19 cells at 10 uM after 48 hrs; type: functional; details: SNB-19, 48 h, read-out: GI; outline: as §2
[4] = Growth inhibition of human SF539 cells at 10 uM after 48 hrs; type: functional; details: SF-539, 48 h, read-out: GI; outline: as §2
[5] = tested on: SF-268; assay: Growth inhibition of human SF268 cells at 10 uM after 48 hrs; type: functional; details: SF-268, 48 h, read-out: GI; outline: as §2
[6] = tested on: SW-620; assay: Growth inhibition of human SW620 cells at 10 uM after 48 hrs; type: functional; details: SW-620, 48 h, read-out: GI; outline: as §2
[7] = tested on: HT-29; assay: Growth inhibition of human HT-29 cells at 10 uM after 48 hrs; type: functional; details: HT-29, 48 h, read-out: GI; outline: as §1
[8] = Growth inhibition of human HCC2998 cells at 10 uM after 48 hrs; type: functional; details: HCC 2998, 48 h, read-out: GI; outline: as §1
[9] = tested on: NCI-H460; assay: Growth inhibition of human NCI-H460 cells at 10 uM after 48 hrs; type: functional; details: NCI-H460, 48 h, read-out: GI; outline: as §1
[10] = tested on: NCI-H322M; assay: Growth inhibition of human NCI-H322M cells at 10 uM after 48 hrs; type: functional; details: read-out: GI; outline: as §1
[11] = tested on: NCI-H23; assay: Growth inhibition of human NCI-H23 cells at 10 uM after 48 hrs; type: functional; details: NCI-H23, 48 h, read-out: GI; outline: as §1
[12] = tested on: NCI-H226; assay: Growth inhibition of human NCI-H226 cells at 10 uM after 48 hrs; type: functional; details: NCI-H226, 48 h, read-out: GI; outline: as §1
[13] = Growth inhibition of human EKVX cells at 10 uM after 48 hrs; type: functional; details: read-out: GI; outline: as §1
[14] = tested on: A549; assay: Growth inhibition of human A549 cells at 10 uM after 48 hrs; type: functional; details: A549, 48 h, read-out: GI; outline: as §1
[15] = tested on: SR; assay: Growth inhibition of human SR cells at 10 uM after 48 hrs; type: functional; details: read-out: GI; outline: as §2
[16] = tested on: K562; assay: Growth inhibition of human K562 cells at 10 uM after 48 hrs; type: functional; details: K562, 48 h, read-out: GI; outline: as §1
[17] = tested on: MOLT-4; assay: Growth inhibition of human MOLT4 cells at 10 uM after 48 hrs; type: functional; details: MOLT-4, 48 h, read-out: GI; outline: as §1
[18] = tested on: CCRF-CEM; assay: Growth inhibition of human CCRF-CEM cells at 10 uM after 48 hrs; type: functional; details: read-out: GI; outline: as §1
[19] = target: T1, Dihydrofolate reductase (Bos taurus, UniProt P00376); assay: Inhibition of bovine liver DHFR measured for every 1 min of 10 mins
T1 sequence (P00376 whole entry): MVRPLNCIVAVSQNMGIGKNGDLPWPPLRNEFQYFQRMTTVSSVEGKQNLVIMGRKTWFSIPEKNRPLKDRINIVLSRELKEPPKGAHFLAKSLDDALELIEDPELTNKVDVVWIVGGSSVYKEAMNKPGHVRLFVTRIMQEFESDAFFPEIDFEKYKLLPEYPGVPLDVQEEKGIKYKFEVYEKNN

[20] = Cytotoxicity against human prostate cancer cells at 10 uM after 48 hrs; type: functional; details: Cancer cell lines
[21] = Cytotoxicity against human renal cancer cells at 10 uM after 48 hrs; type: functional; details: Cancer cell lines
[22] = Cytotoxicity against human CNS cancer cells at 10 uM after 48 hrs; type: functional; details: Cancer cell lines
[23] = tested on: T47D; assay: Growth inhibition of human T47D cells at 10 uM after 48 hrs; type: functional; details: read-out: GI; outline: as §2
[24] = tested on: BT-549; assay: Growth inhibition of human BT549 cells at 10 uM after 48 hrs; type: functional; details: BT-549, 48 h, read-out: GI; outline: as §1
[25] = Growth inhibition of human Hs 578T cells at 10 uM after 48 hrs; type: functional; details: read-out: GI; outline: as §1
[26] = tested on: MCF7; assay: Growth inhibition of human MCF7 cells at 10 uM after 48 hrs; type: functional; details: MCF7, 48 h, read-out: GI; outline: as §1
[27] = tested on: MDA-MB-231; assay: Growth inhibition of human MDA-MB-231 cells at 10 uM after 48 hrs; type: functional; details: MDA-MB-231, 48 h, read-out: GI; outline: as §1
[28] = tested on: PC-3; assay: Growth inhibition of human PC3 cells at 10 uM after 48 hrs; type: functional; details: PC-3, 48 h, read-out: GI; outline: as §1
[29] = tested on: TK-10; assay: Growth inhibition of human TK10 cells at 10 uM after 48 hrs; type: functional; details: TK-10, 48 h, read-out: GI; outline: as §2
[30] = Growth inhibition of human UO31 cells at 10 uM after 48 hrs; type: functional; details: UO-31, 48 h, read-out: GI; outline: as §2
[31] = tested on: CAKI-1; assay: Growth inhibition of human CAKI-1 cells at 10 uM after 48 hrs; type: functional; details: CAKI-1, 48 h, read-out: GI; outline: as §1
[32] = tested on: 786-0; assay: Growth inhibition of human 786-0 cells at 10 uM after 48 hrs; type: functional; details: 786-0, 48 h, read-out: GI; outline: as §1
[33] = tested on: SK-OV-3; assay: Growth inhibition of human SKOV3 cells at 10 uM after 48 hrs; type: functional; details: SK-OV-3, 48 h, read-out: GI; outline: as §2
[34] = Growth inhibition of human NCI-ADR-RES cells at 10 uM after 48 hrs; type: functional; details: read-out: GI; outline: as §1
[35] = tested on: OVCAR-8; assay: Growth inhibition of human OVCAR8 cells at 10 uM after 48 hrs; type: functional; details: OVCAR-8, 48 h, read-out: GI; outline: as §1
[36] = Growth inhibition of human OVCAR5 cells at 10 uM after 48 hrs; type: functional; details: OVCAR-5, 48 h, read-out: GI; outline: as §1
[37] = tested on: OVCAR-3; assay: Growth inhibition of human OVCAR3 cells at 10 uM after 48 hrs; type: functional; details: OVCAR-3, 48 h, read-out: GI; outline: as §1
[38] = Growth inhibition of human OVCAR4 cells at 10 uM after 48 hrs; type: functional; details: OVCAR-4, 48 h, read-out: GI; outline: as §1
[39] = Growth inhibition of human UACC257 cells at 10 uM after 48 hrs; type: functional; details: UACC-257, 48 h, read-out: GI; outline: as §2
[40] = tested on: SK-MEL-28; assay: Growth inhibition of human SK-MEL-28 cells at 10 uM after 48 hrs; type: functional; details: SK-MEL-28, 48 h, read-out: GI; outline: as §2
[41] = tested on: SK-MEL-2; assay: Growth inhibition of human SK-MEL-2 cells at 10 uM after 48 hrs; type: functional; details: SK-MEL-2, 48 h, read-out: GI; outline: as §2

## COc1ccc(/C=C2\CCCc3c2nc(N)nc3-c2ccc(OC)c(OC)c2)cc1OC
[1]
  inhibition of growth at 10 µM: 69.2%
[2]
  inhibition of growth at 10 µM: 36.1%
[3]
  inhibition of growth at 10 µM: < 30%
[4]
  inhibition of growth at 10 µM: < 30%
[5]
  inhibition of growth at 10 µM: 36.2%
[6]
  inhibition of growth at 10 µM: 59.3%
[7]
  inhibition of growth at 10 µM: 75.8%
[8]
  inhibition of growth at 10 µM: < 30%
[9]
  inhibition of growth at 10 µM: 35.4%
[10]
  inhibition of growth at 10 µM: < 30%
[11]
  inhibition of growth at 10 µM: 50.7%
[12]
  inhibition of growth at 10 µM: 65.9%
[13]
  inhibition of growth at 10 µM: < 30%
[14]
  inhibition of growth at 10 µM: 41.2%
[15]
  inhibition of growth at 10 µM: 71.9%
[16]
  inhibition of growth at 10 µM: 44%
[17]
  inhibition of growth at 10 µM: 46.9%
[18]
  inhibition of growth at 10 µM: 84.7%
[19]
  IC50: 14 µM
[20]
  GI50: 5.1 µM
  LC50: > 100 µM
  TGI: > 100 µM
[21]
  CC50: 93.6 µM
  GI50: 7.8 µM
  TGI: 66.7 µM
[22]
  GI50: 26.7 µM
  TGI: 85.7 µM
[22]; read-out: LC50 (the source's name)
  CC50: > 100 µM
[23]
  inhibition of growth at 10 µM: < 30%
[24]
  inhibition of growth at 10 µM: 63.9%
[25]
  inhibition of growth at 10 µM: < 30%
[26]
  inhibition of growth at 10 µM: 72.4%
[27]
  inhibition of growth at 10 µM: < 30%
[28]
  inhibition of growth at 10 µM: 38.5%
[29]
  inhibition of growth at 10 µM: < 30%
[30]
  inhibition of growth at 10 µM: 37.1%
[31]
  inhibition of growth at 10 µM: 44.2%
[32]
  inhibition of growth at 10 µM: < 30%
[33]
  inhibition of growth at 10 µM: 55.9%
[34]
  inhibition of growth at 10 µM: 74.9%
[35]
  inhibition of growth at 10 µM: 89.4%
[36]
  inhibition of growth at 10 µM: < 30%
[37]
  inhibition of growth at 10 µM: 89.2%
[38]
  inhibition of growth at 10 µM: 46.7%
[39]
  inhibition of growth at 10 µM: 53.8%
[40]
  inhibition of growth at 10 µM: 34.7%
[41]
  inhibition of growth at 10 µM: 43.2%

## Nc1nc2c(c(-c3ccc(Br)cc3)n1)CCC/C2=C\c1ccc(Br)cc1
[1]
  inhibition of growth at 10 µM: 63.2%
[2]
  inhibition of growth at 10 µM: < 30%
[3]
  inhibition of growth at 10 µM: < 30%
[4]
  inhibition of growth at 10 µM: < 30%
[5]
  inhibition of growth at 10 µM: < 30%
[6]
  inhibition of growth at 10 µM: < 30%
[7]
  inhibition of growth at 10 µM: 67.8%
[8]
  inhibition of growth at 10 µM: 51.5%
[9]
  inhibition of growth at 10 µM: < 30%
[10]
  inhibition of growth at 10 µM: < 30%
[11]
  inhibition of growth at 10 µM: < 30%
[12]
  inhibition of growth at 10 µM: < 30%
[13]
  inhibition of growth at 10 µM: < 30%
[14]
  inhibition of growth at 10 µM: < 30%
[15]
  inhibition of growth at 10 µM: 54.1%
[16]
  inhibition of growth at 10 µM: < 30%
[17]
  inhibition of growth at 10 µM: < 30%
[18]
  inhibition of growth at 10 µM: < 30%
[19]
  IC50: 16 µM
[23]
  inhibition of growth at 10 µM: < 30%
[24]
  inhibition of growth at 10 µM: < 30%
[25]
  inhibition of growth at 10 µM: < 30%
[26]
  inhibition of growth at 10 µM: 61.4%
[27]
  inhibition of growth at 10 µM: < 30%
[28]
  inhibition of growth at 10 µM: < 30%
[29]
  inhibition of growth at 10 µM: < 30%
[30]
  inhibition of growth at 10 µM: < 30%
[31]
  inhibition of growth at 10 µM: < 30%
[32]
  inhibition of growth at 10 µM: < 30%
[33]
  inhibition of growth at 10 µM: < 30%
[34]
  inhibition of growth at 10 µM: < 30%
[35]
  inhibition of growth at 10 µM: < 30%
[36]
  inhibition of growth at 10 µM: < 30%
[37]
  inhibition of growth at 10 µM: < 30%
[38]
  inhibition of growth at 10 µM: < 30%
[39]
  inhibition of growth at 10 µM: < 30%
[40]
  inhibition of growth at 10 µM: < 30%
[41]
  inhibition of growth at 10 µM: < 30%
